According to ChEMBL document CHEMBL4138137, “Discovery of Novel 5-(Piperazine-1-carbonyl)pyridin-2(1H)-one Derivatives as Orally eIF4A3-Selective Inhibitors” (ACS Med Chem Lett, 2017):
≈ marks a conversion by molar mass, not a printed value.

What was measured:
[1] = biological target: Eukaryotic initiation factor 4A-III (Homo sapiens, UniProt P38919); assay: Inhibition of MLN51-induced full length recombinant human N-terminal His6/SUMO-tagged eIF4A3 RNA dependent ATPase activity expressed in Escherichia coli BL21(DE3) using single stranded poly(U) RNA as substrate after 30 mins by ADP-Glo luminescence assay
Chain of Eukaryotic initiation factor 4A-III (P38919 whole entry): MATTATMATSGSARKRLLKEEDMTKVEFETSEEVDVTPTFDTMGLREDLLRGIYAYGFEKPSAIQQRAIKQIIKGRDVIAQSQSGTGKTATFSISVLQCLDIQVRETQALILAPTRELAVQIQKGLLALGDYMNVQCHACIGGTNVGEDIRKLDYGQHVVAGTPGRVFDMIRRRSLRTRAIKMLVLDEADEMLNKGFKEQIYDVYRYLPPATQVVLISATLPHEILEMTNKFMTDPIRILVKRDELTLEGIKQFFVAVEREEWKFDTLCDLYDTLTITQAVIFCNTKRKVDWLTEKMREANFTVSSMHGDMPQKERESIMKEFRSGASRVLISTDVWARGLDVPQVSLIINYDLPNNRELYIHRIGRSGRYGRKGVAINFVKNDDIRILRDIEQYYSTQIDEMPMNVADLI
Procedure, shortened: (§1)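 IC50 reported as the mean of duplicate experiments with 95% confidence intervals.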

[2] = Solubility of the compound at pH 6.8; assay type: physicochemical; details: buffer
Procedure, shortened: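 Solubility measured at pH 6.8.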

[3] = Metabolic stability in mouse microsomes; assay type: ADME, Microsome; details: read-out: Stability
Procedure, shortened: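 Metabolic stability measured in mouse liver microsomes, expressed in μL/min/mg.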

[4] = AUC (0 to 8 hrs) in ICR mouse at 1 mg/kg, po administered as cassette dose; assay type: ADME, organism-based; parameters: dose 1 mg/kg, time < 8 hr, route oral; details: in vivo
Procedure, shortened: (§2)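 Cassette PK in male ICR mice, n = 3; dosed i.v. at 0.1 mg/kg and p.o. at 1 mg/kg. AUC taken over 0 to 8 h after oral dosing; bioavailability derived from the oral and i.v. exposures.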

[5] = Oral bioavailability in ICR mouse at 1 mg/kg administered as cassette dose; assay type: ADME, organism-based; details: in vivo; procedure, shortened: as §2
[6] = biological target: MDR1 (ABCB1, P-glycoprotein) (Homo sapiens, UniProt P08183); assay: Substrate activity at MDR1 (unknown origin) assessed as efflux ratio of permeability; assay type: ADME; details: not told
Chain of MDR1 (ABCB1, P-glycoprotein) (P08183 whole entry): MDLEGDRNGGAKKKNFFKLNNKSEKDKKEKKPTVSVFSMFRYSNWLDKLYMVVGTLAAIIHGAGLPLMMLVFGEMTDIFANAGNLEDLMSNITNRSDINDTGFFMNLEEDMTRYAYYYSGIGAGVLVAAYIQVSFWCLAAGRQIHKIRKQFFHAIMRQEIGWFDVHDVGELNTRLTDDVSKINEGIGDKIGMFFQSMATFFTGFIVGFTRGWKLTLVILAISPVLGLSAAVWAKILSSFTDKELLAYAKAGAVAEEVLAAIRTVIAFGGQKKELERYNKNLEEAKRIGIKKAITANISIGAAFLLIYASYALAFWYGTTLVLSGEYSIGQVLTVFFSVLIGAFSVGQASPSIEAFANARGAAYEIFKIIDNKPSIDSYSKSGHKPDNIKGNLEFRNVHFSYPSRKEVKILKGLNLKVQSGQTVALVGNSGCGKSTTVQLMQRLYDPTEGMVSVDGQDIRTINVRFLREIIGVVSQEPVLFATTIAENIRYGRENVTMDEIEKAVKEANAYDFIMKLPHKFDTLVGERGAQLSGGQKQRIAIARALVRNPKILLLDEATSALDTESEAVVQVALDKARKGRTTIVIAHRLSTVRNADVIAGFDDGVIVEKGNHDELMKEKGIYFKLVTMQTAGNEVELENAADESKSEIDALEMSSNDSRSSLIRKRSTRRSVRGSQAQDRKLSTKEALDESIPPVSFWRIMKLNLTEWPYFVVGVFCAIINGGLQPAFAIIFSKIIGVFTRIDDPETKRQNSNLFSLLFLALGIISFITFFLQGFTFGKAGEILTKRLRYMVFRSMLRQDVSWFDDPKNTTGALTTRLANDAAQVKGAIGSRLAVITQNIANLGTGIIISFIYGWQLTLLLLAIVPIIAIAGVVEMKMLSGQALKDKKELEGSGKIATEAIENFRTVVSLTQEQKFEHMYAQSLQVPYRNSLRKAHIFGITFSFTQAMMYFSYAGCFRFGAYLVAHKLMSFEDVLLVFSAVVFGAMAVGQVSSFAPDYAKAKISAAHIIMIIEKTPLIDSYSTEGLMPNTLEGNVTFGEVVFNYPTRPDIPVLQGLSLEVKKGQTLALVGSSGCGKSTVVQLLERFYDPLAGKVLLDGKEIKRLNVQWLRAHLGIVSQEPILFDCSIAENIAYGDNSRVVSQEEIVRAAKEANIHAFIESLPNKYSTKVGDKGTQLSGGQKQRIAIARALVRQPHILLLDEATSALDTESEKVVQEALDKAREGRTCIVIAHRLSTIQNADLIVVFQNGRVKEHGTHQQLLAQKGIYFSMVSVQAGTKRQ
Procedure, shortened: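 Efflux ratio measured in vitro in an MDR1-overexpressing cell line.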

[7] = tested on: HCT-116; assay: Growth inhibition of human HCT116 cells after 3 days by CellTiter-Glo luminescence assay; assay type: functional; details: HCT-116, 72 h
Procedure, shortened: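 HCT-116 cells exposed to compound for 72 h; growth read as intracellular ATP amount. GI50 derived by curve fitting. Data representative of three independent experiments.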

[8] = biological target: Eukaryotic initiation factor 4A-I (Homo sapiens, UniProt P60842); assay: Inhibition of eIF4G-induced full length recombinant human N-terminal His6/SUMO-tagged eIF4A1 RNA dependent ATPase activity expressed in Escherichia coli BL21(DE3) using single stranded poly(U) RNA as substrate after 40 mins by ADP-Glo luminescence assay; procedure, shortened: as §1
Chain of Eukaryotic initiation factor 4A-I (P60842 whole entry): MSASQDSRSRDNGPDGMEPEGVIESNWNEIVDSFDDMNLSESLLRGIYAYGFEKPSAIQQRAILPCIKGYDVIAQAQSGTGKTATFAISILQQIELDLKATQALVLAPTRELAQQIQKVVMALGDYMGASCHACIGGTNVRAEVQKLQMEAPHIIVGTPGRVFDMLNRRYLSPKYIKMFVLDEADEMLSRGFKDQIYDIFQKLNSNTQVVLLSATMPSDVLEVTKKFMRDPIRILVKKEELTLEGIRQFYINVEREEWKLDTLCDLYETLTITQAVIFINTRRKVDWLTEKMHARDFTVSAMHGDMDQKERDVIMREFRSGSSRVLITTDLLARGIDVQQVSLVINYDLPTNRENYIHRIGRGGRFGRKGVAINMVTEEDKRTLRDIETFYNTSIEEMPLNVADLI

[9] = biological target: Eukaryotic initiation factor 4A-II (Homo sapiens, UniProt Q14240); assay: Inhibition of eIF4G-induced full length recombinant human N-terminal His6/SUMO-tagged eIF4A2 RNA dependent ATPase activity using single stranded poly(U) RNA as substrate after 40 mins by ADP-Glo luminescence assay; procedure, shortened: as §1
Chain of Eukaryotic initiation factor 4A-II (Q14240 whole entry): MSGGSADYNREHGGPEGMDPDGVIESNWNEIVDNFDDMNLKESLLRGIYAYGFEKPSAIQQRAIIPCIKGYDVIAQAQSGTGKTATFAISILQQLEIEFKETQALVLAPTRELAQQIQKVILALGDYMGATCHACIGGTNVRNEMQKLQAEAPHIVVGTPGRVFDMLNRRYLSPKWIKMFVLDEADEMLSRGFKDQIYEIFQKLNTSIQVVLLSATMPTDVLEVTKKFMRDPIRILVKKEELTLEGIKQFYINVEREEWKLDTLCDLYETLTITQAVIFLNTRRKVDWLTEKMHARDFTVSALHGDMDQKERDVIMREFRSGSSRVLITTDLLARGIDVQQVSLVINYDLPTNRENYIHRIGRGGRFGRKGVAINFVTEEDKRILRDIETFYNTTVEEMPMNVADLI

[10] = biological target: U5 small nuclear ribonucleoprotein 200 kDa helicase (Homo sapiens, UniProt O75643); assay: Inhibition of human recombinant N-terminal full length His-tagged BRR2 RNA dependent ATPase activity expressed in baculovirus infected Sf9 insect cells using single stranded poly(U) RNA as substrate after 30 mins by ADP-Glo luminescence assay; procedure, shortened: as §1
Chain of U5 small nuclear ribonucleoprotein 200 kDa helicase (O75643 whole entry): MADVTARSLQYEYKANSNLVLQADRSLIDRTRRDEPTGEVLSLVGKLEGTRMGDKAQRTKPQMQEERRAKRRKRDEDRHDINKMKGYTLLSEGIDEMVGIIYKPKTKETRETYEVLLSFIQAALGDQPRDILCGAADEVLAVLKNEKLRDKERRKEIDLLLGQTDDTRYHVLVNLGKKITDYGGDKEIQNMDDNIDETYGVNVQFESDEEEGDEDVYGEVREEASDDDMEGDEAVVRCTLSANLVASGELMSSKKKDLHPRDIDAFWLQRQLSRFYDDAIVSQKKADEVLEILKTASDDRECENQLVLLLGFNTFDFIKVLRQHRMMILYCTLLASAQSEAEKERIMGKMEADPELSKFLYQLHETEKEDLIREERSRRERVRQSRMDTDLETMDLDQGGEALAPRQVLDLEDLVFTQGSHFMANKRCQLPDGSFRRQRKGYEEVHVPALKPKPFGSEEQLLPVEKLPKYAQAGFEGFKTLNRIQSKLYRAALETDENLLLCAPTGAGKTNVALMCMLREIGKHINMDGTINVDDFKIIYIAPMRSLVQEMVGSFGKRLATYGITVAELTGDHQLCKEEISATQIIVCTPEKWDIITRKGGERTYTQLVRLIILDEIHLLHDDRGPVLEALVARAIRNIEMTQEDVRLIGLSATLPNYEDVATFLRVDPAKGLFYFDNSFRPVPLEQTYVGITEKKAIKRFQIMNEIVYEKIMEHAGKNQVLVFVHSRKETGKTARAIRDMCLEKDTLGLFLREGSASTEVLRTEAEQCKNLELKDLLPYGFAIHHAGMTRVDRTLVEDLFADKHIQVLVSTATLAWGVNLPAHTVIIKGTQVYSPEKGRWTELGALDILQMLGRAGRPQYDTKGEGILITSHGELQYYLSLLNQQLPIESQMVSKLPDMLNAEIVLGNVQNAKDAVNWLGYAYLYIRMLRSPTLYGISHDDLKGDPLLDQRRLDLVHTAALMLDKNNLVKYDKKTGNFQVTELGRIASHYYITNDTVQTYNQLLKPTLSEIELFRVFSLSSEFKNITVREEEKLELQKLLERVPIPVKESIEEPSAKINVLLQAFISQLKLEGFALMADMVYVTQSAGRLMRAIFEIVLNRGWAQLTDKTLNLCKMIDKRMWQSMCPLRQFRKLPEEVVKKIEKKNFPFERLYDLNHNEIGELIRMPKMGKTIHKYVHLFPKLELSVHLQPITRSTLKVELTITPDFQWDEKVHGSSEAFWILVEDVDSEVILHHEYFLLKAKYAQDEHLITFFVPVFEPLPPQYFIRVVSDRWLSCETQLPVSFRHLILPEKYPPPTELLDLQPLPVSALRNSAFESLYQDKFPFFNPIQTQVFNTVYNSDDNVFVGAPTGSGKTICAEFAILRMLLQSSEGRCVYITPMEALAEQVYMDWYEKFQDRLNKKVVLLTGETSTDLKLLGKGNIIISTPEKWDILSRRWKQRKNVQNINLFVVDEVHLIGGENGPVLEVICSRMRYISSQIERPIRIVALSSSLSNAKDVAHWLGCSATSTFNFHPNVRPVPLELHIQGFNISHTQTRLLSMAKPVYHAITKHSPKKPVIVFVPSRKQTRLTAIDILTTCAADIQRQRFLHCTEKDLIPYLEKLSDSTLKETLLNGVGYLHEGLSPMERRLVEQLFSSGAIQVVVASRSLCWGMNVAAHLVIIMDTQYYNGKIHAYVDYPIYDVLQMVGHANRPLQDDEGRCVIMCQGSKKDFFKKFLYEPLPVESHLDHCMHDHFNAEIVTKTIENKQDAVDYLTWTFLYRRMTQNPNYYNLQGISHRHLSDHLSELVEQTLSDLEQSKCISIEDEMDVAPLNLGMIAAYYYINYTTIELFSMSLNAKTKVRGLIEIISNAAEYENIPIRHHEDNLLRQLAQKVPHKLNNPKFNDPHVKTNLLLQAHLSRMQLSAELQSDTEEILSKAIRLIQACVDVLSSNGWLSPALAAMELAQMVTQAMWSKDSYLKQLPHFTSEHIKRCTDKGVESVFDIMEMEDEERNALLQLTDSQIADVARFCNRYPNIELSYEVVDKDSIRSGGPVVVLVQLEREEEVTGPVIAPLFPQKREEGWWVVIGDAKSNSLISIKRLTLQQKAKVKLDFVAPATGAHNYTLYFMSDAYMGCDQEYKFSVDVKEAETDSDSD

[11] = biological target: T1, ATP-dependent RNA helicase DHX29 (Homo sapiens, UniProt Q7Z478); assay: Inhibition of human recombinant N-terminal full length FLAG-His-tagged DHX29 RNA dependent ATPase activity expressed in baculovirus infected Sf9 insect cells using single stranded poly(U) RNA as substrate after 30 mins by ADP-Glo luminescence assay; procedure, shortened: as §1
T1 sequence (Q7Z478 whole entry): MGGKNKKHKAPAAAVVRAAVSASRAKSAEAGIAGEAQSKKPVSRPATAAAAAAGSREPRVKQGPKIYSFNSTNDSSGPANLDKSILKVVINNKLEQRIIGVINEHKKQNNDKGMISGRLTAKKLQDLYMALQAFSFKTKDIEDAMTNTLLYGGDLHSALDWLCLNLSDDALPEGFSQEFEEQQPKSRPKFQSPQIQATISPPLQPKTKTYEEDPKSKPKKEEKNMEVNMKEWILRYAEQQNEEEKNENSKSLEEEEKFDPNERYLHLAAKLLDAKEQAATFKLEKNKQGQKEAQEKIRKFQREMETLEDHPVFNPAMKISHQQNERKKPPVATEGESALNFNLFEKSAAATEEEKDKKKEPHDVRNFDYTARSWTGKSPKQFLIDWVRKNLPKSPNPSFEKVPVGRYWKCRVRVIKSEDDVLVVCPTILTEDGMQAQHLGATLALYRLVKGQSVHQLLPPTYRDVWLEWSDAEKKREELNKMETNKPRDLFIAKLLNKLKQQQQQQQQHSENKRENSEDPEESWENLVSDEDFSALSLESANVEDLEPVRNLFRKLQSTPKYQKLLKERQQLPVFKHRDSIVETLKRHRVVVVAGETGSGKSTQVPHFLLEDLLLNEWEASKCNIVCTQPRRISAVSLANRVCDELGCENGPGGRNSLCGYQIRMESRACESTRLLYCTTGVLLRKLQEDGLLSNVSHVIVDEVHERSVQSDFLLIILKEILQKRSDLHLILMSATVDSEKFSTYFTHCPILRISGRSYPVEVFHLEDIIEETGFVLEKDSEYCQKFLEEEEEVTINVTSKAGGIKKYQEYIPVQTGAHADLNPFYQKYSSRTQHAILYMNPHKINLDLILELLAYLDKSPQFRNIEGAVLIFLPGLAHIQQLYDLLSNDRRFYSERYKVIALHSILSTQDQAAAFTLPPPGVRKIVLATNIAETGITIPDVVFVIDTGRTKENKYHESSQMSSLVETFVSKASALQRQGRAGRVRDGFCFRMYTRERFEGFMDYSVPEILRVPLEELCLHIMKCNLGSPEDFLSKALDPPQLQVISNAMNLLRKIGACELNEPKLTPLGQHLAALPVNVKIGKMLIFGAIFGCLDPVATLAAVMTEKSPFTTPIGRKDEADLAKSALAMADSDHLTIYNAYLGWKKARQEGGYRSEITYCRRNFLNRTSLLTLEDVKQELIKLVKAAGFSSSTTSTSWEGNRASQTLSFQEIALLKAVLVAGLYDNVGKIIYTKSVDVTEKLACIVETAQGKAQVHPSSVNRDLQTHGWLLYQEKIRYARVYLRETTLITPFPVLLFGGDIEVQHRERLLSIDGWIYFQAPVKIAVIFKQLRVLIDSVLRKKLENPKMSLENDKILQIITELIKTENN

[12] = organism: Homo sapiens; assay: Inhibition of NMD in human HCT116 cells assessed as upregulation of SC35 1.6 kb mRNA expression level at 1 uM after 6 hrs by qPCR analysis relative to control; assay type: cell-based
Procedure, shortened: (§3)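 HCT-116 colorectal carcinoma cells treated for 6 h at 1, 3 or 10 μM. SC35 1.6 kb mRNA level expressed as fold change relative to control. Data representative of three independent experiments.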

[13] = organism: Homo sapiens; assay: Inhibition of NMD in human HCT116 cells assessed as upregulation of SC35 1.6 kb mRNA expression level at 3 uM after 6 hrs by qPCR analysis relative to control; assay type: cell-based; procedure, shortened: as §3
[14] = organism: Homo sapiens; assay: Inhibition of NMD in human HCT116 cells assessed as upregulation of SC35 1.6 kb mRNA expression level at 10 uM after 6 hrs by qPCR analysis relative to control; assay type: cell-based; procedure, shortened: as §3
[15] = tested on: Mus musculus; assay: In vivo inhibition of NMD in BALB/cA Jc1 nude mouse xenografted with human HCT116 cells assessed as upregulation of SC35 1.6 kb mRNA expression level in tumor at 100 mg/kg, po administered as single dose measured after 4 hrs by qPCR analysis relative to control; assay type: functional
Procedure, shortened: (§4)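 HCT-116 xenograft mice given a single oral dose of 100 mg/kg in a solubilizing formulation. Tumour SC35 1.6 kb mRNA expression measured at 4, 8 and 24 h after dosing.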

[16] = tested on: Mus musculus; assay: In vivo inhibition of NMD in BALB/cA Jc1 nude mouse xenografted with human HCT116 cells assessed as upregulation of SC35 1.6 kb mRNA expression level in tumor at 100 mg/kg, po administered as single dose measured after 8 hrs by qPCR analysis relative to control; assay type: functional; procedure, shortened: as §4
[17] = tested on: Mus musculus; assay: In vivo inhibition of NMD in BALB/cA Jc1 nude mouse xenografted with human HCT116 cells assessed as upregulation of SC35 1.6 kb mRNA expression level in tumor at 100 mg/kg, po administered as single dose measured after 24 hrs by qPCR analysis relative to control; assay type: functional; procedure, shortened: as §4
[18] = tested on: HCT-116; assay: Antitumor activity against human HCT116 cells xenografted in BALB/cA Jc1 nude mouse assessed as reduction in tumor volume at 100 mg/kg, po bid administered for 14 days measured twice per week relative to control; assay type: functional
Procedure, shortened: (§5)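 HCT-116 xenograft mice dosed orally at 100 mg/kg twice daily for 14 days in a solubilizing formulation. Efficacy expressed as T/C versus a vehicle group, with Dunnett's test; body weight change monitored over the study.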

[19] = tested on: Mus musculus; assay: Toxicity in BALB/cA Jc1 nude mouse xenografted with human HCT116 cells assessed as reduction in body weight at 100 mg/kg, po bid administered for 14 days measured twice per week; assay type: organism-based; parameters: scale not given: the % may be the effect or the level left; details: in vivo, 336 h; procedure, shortened: as §5

SMILES | IC50 [1] [nM] | solubility [2] [µg/mL] | microsomal CLint [3] [µL/min/mg] | AUC(0-t) at 8 h [4] [ng·h/mL] | bioavailability [5] [%] | also measured
O=C(c1c[nH]c(=O)c(-c2ccc(Cl)cc2)c1)N1CCN(C(=O)c2ccc(Cl)cc2)C(c2ccc(Cl)cc2)C1 (configuration not stated) | 1100 | – | – | – | – | –
O=C(c1c[nH]c(=O)c(-c2cccc(C(F)(F)F)c2)c1)N1CCN(C(=O)c2ccc(Cl)cc2)C(c2ccc(Cl)cc2)C1 (configuration not stated) | 700 | – | – | – | – | –
O=C(c1c[nH]c(=O)c2ccccc12)N1CCN(C(=O)c2ccc(Br)cc2)[C@@H](c2ccc(Cl)cc2)C1 | 290 | 11 (≈ 20 µM) | 16 | 97.3 | 9.6 | –
O=C(c1c[nH]c(=O)c(-c2ccccc2Cl)c1)N1CCN(C(=O)c2ccc(Cl)cc2)C(c2ccc(Cl)cc2)C1 (configuration not stated) | 420 | – | – | – | – | –
O=C(c1c[nH]c(=O)c(-c2ccccc2)c1)N1CCN(C(=O)c2ccc(Cl)cc2)C(c2ccc(Cl)cc2)C1 (configuration not stated) | 410 | – | – | – | – | –
O=C(c1cncc2ccccc12)N1CCN(C(=O)c2ccc(Br)cc2)[C@@H](c2ccc(Cl)cc2)C1 | 1600 | 5.1 (≈ 9.54 µM) | 202 | 1.5 | 0.4 | –
N#Cc1cccc(-c2cc(C(=O)N3CCN(C(=O)c4ccc(Br)cn4)[C@@H](c4ccc(Cl)cc4)C3)c[nH]c2=O)c1 | 50 | 2.4 (≈ 3.98 µM) | 113 | – | – | efflux ratio [6]: 35
O=C(c1cnn2cc(Br)ccc12)N1CCN(C(=O)c2ccc(Br)cc2)[C@@H](c2ccc(Cl)cc2)C1 | – | 0.46 (≈ 0.763 µM) | 227 | 9 | 5.7 | GI50 [7]: 3060 nM; efflux ratio [6]: 0.9
O=C(c1ccnc2ccccc12)N1CCN(C(=O)c2ccc(Br)cc2)[C@@H](c2ccc(Cl)cc2)C1 | 2700 | 3.2 (≈ 5.98 µM) | 143 | 129 | 19.7 | –
O=C(c1c[nH]c(=O)c(-c2cccc(Cl)c2)c1)N1CCN(C(=O)c2ccc(Cl)cc2)C(c2ccc(Cl)cc2)C1 (configuration not stated) | 290 | – | – | – | – | –
N#Cc1cccc(-c2cc(C(=O)N3CCN(C(=O)c4ccc(Cl)cc4)C(c4ccc(Cl)cc4)C3)c[nH]c2=O)c1 (configuration not stated) | 190 | – | – | – | – | –
Cn1cc(C(=O)N2CCN(C(=O)c3ccc(Br)cn3)[C@@H](c3ccc(Cl)cc3)C2)cc(-c2cccc(C#N)c2)c1=O | 100 | 12 (≈ 19.5 µM) | 6 | 147 | 16.1 | IC50 [8]: > 100000 nM; IC50 [9]: > 100000 nM; IC50 [10]: > 100000 nM; IC50 [11]: > 100000 nM; fold change (FC) [12]: 2.17; fold change (FC) [13]: 8.41; fold change (FC) [14]: 19.1; GI50 [7]: 1340 nM; fold change (FC) [15]: 4; fold change (FC) [16]: 2.5; fold change (FC) [17]: 1.2; T/C [18]: 54%; Activity [19]: < 5%; efflux ratio [6]: 25
O=C(c1c[nH]c(=O)c2ccccc12)N1CCN(C(=O)c2ccc(Cl)cc2)C(c2ccc(Cl)cc2)C1 (configuration not stated) | 1300 | – | – | – | – | –
O=C(c1cnn2cc(Br)ccc12)N1CCN(C(=O)c2ccc(Br)cn2)[C@@H](c2ccc(Cl)cc2)C1 | 280 | 3.8 (≈ 6.29 µM) | 207 | 55.9 | 11.4 | –
CS(=O)(=O)c1cccc(-c2cc(C(=O)N3CCN(C(=O)c4ccc(Cl)cc4)C(c4ccc(Cl)cc4)C3)c[nH]c2=O)c1 (configuration not stated) | 490 | – | – | – | – | –
